# An excerpt weighted towards active compounds, which were near 3% of everything screened.
# S1P1 ag-PAM = agonists and agonism potentiators of human S1P1 receptor; S1P1 CRE-bla cells, forskolin, beta-lactamase FRET, potentiator mode; S1P1 agonist co-added at EC20, 2 nM; 100% = saturating reference agonist, 0% = basal; P21453; activation, % at 9.5 µM; hit rate 0.57% among 56,000; AID 449;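 active = activation above a cutoff set at the mean activation of all tested compounds plus 3 SD, cut at about 54% in these data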;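 also: forskolin at 4 µM as EC80 and the EC20 agonist is SEW2871; 100% = SEW2871 at its EC100 plus forskolin at EC80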
# HTR1E agonist = activates the human 5-HT1E serotonin receptor; hit rate 0.69% among 65,000; P28566; activation, % at 6 µM; CHO 5-HT1E Ga15 NFAT-bla reporter, FRET; 0% DMSO wells, 100% control agonist wells; AID 574;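 active = activation above a set limit, the screen-wide mean activation plus 3 SD, cut at about 8.5% in these data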;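 also: 100% = positive control agonist at 1 µM giving full maximal response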
# HTR1A agonist = agonists of human 5-HT1a serotonin receptor. P08908. activation, % at 10 µM. hit rate 0.56% among 65,000. CHO 5-HT1a Ga15 NFAT-bla reporter, FRET ratio; 0% basal, 100% maximal reference agonist;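 active = activation above the screen-wide mean activation plus 3 SD, cut at about 19% in these data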;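 also: 0% = DMSO wells and 100% = 5-CT at EC100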
# S1P3 agonist = agonists of human S1P3 receptor | hit rate 0.1% among 60,000 | Q99500 | activation, % at 4.5 µM | S1P3 NFAT-BLA reporter cells, agonism, FRET ratio; relative to 1 µM S1P, basal subtracted;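 active = activation above the screen-wide mean plus 3 SD, cut at about 4.5% in these data, passing the limit was not always enough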
# Target sequence (Q99500 whole entry, looked up): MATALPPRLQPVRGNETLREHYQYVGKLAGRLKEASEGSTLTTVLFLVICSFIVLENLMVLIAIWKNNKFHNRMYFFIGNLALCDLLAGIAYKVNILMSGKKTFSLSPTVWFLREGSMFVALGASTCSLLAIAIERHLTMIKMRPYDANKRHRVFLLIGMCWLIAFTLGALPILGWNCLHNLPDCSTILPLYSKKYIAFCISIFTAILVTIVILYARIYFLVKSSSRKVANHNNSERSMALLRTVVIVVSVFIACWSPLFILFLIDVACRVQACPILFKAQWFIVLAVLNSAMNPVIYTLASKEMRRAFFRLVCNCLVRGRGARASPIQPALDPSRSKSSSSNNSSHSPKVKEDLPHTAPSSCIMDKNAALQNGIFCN
#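 Benchmarks: high control 1 µM S1P / System: stable CHO line with human S1P3, Gα16, NFAT-BLA reporter / Dosing: single compound concentration, 4.5 µM final / Timing: 4 h compound at 37 °C, 2 h substrate at RT / Measured by: FRET β-lactamase substrate fluorescence, excitation 405 nm, 460/535 nm emission ratio, background-subtracted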
# 5HT1E antag = antagonists of human 5-HT1E serotonin receptor; P28566; CHO 5-HT1E Ga15 NFAT-bla reporter, FRET, antagonist; inhibition, % at 6 µM; hit rate 0.99% among 65,000;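 active = inhibition above a set limit, the mean inhibition across every tested compound plus 3 SD, cut at about 29% in these data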;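 also: signal is the 460 over 535 nm emission ratio of beta-lactamase substrate; 0% = agonist plus DMSO wells and 100% = wells without agonist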
# 5HT1a antag = 5-HT1a (human) receptor antagonism. P08908. CHO 5-HT1a Ga15 NFAT-bla reporter, antagonist mode. inhibition, % at 10 µM. hit rate 0.68% among 62,000. AID 612;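 active = inhibition above the mean of all tested compounds plus 3 SD, cut at about 43% in these data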;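 also: receptor stimulated by 5-CT agonist at 100 nM near EC80; beta-lactamase reporter measured by ratiometric fluorescence of a cleavable substrate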
# * marks the source's active call; other numbers are inactive results; x = no result given.
SMILES,S1P1 ag-PAM,HTR1E agonist,HTR1A agonist,S1P3 agonist,5HT1E antag,5HT1a antag
N#CC(C#N)=c1ccc2c(c1)NC1(CCCCC1)N=2,12,1,-1,-2,2,31
Brc1ccc(C2=Nn3c(nnc3-c3cccnc3)SC2)s1,6,0,-2,0,2,-15
O=c1c2ccccc2nc(SCc2cn3ccsc3n2)n1-c1ccc(F)cc1,-21,0,6,0,37*,19
CCOC(=O)c1cccc2c1-c1ccccc1/C2=N/O,62*,0,-2,-1,21,30
CCCCCCC(=O)c1c(C)[nH]c(C(=O)OCC)c1C,-31,0,2,-2,36*,4
CC(C)c1nc2oc3c(NCc4cccnc4)ncnc3c2c2c1CCC2,-27,-1,1,0,30*,-11
Cn1cccc1Cc1nnc(SCC(=O)N2CCOCC2)n1CCc1ccccc1,-4,1,473*,0,-7,9
COc1ccc2c(c1)c1ncnc(N3CCN(Cc4ccc5c(c4)OCO5)CC3)c1n2C,-13,0,3,-1,-6,-31
Nc1cc(C(=O)O)ccc1Nc1ccc(F)c(F)c1,-1,33*,-2,-1,-8,-6
Cn1cccc1C(=O)NS(=O)(=O)c1ccccc1Cl,11,0,25*,-1,3,12
N#Cc1nc(COc2ccc(F)cc2)oc1N1CCC(Cc2ccccc2)CC1,10,-1,-4,-1,1,56*
COc1nc(NCCc2ccc(OC)c(OC)c2)nc(OC)n1,-10,0,1,-2,-5,12
CC(=O)N=c1sc(C(C)(C)C)c(C)n1C,-2,1,-1,0,6,-6
COc1ccc(S(=O)(=O)n2nc(-c3cc(OC)c(OC)c(OC)c3)cc2N)cc1OC,-50,0,0,0,-3,-16
O=C(O)c1ccccc1C(=O)N1CC=C(c2ccccc2)CC1,-4,12*,7,0,-5,1
Cc1ccc(C)c(N2CCN(C(c3ccncc3)c3nnnn3Cc3ccccc3)CC2)c1 (stereo not given),7,36*,0,-1,2,-174
Cc1cc(Nc2cccc(F)c2)nc(-c2ccccc2O)n1,3,0,-2,1,31*,37
O=C(Nc1ccc2c(c1)OCO2)N1CCN(S(=O)(=O)c2ccc(Cl)cc2)CC1,-14,14*,-3,1,20,8
c1ccc2nc3c(nc2c1)c1ccccc1n3CCN1CCOCC1,-40,-1,1,0,-4,-6
COc1cc(OC)cc(C(C(=O)NCc2ccccc2)N(Cc2ccco2)C(=O)c2ccno2)c1 (stereo not given),7,0,-2,0,-10,11
COc1ccc(N2C(=O)C3CCCN3C2c2cccc(OC)c2OC)cc1 (stereo not given),-11,0,101*,-1,4,1
COc1cc(C2C(C#N)=C(N)Oc3cc(N(C)C)ccc32)cc2c1OCO2 (stereo not given),9,0,-2,-2,43*,4
Cc1c(O)c(CN2CCCCC2)cc2c3c(c(=O)oc12)CCC3,-8,0,3,-2,2,x
c1ccc(-c2oc3ncnc(NCCCn4ccnc4)c3c2-c2ccccc2)cc1,-14,-1,3,-1,29*,63*
CCOC(=O)N1CCN(C2=Nc3cccc4cccc2c34)CC1,1,1,71*,0,3,-23
Cn1c(=O)c2c(-c3ccccc3)n(-c3ccccc3O)cc2n(C)c1=O,-7,0,3,0,-5,-3
COCCN1CCN(c2c(C)c(C)nc3cc(-c4cccc(OC)c4)nn23)CC1,x,0,1,x,2,3
O=C(NCCCn1ccnc1)C(Cc1ccccc1)N1C(=O)c2ccccc2C1=O (stereo not given),4,-1,2,-4,-1,x
CCOc1ccc(NC(=O)CCN2CCN(c3ccccc3OC)CC2)cc1,-2,1,1,-1,2,100*
CN(C)c1ccc(C2C3C(=O)NC(=O)C3ON2c2ccc(Cl)cc2)cc1 (stereo not given),13,0,-1,-1,12,5

# Screening data deposited in PubChem by The Scripps Research Institute Molecular Screening Center.
